Source: PubChem BioAssay
STAT1 inh: reduces IFN-gamma driven STAT1 reporter signal | NIH 3T3 STAT1-luciferase reporter, luminescence | inhibition, % at 5.5 µM | 200,000 tested, 0.35% active | AID 920;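 active = inhibition above a set limit, the mean inhibition across all tested compounds plus 3 SD, cut at about 34% in these data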
STAT1 activator: activators of IFN-gamma induced STAT1 signaling. 200,000 tested, 2.6% active. NIH 3T3 STAT1-luciferase reporter, luminescence; 100% = IFN-gamma alone, no compound. activation (% of control), % at 5.5 µM. AID 932;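 active = activation above the screen-wide mean activation plus 3 SD, cut at about 130% in these data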
NF-kB neuron act: raises NF-kB expression in human neuronal cells; NF-kB reporter expression; stronger effect = higher value; fold change at 12.5 µM; 190,000 tested, 1.6% active; in the data active = fold change above about 3.3
STAT3 inh: inhibitors of IL-6 induced STAT3 signaling; U3A cells, IL-6 STAT3-luciferase reporter, luminescence; host cell line lacks STAT1; inhibition, % at 5.5 µM; 190,000 tested, 0.89% active; AID 862;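 active = inhibition above the mean inhibition across all screened compounds plus 3 SD, cut at about 44% in these data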
STAT3 activator: STAT3 signaling activation; U3A cells, IL-6 STAT3-luciferase reporter, luminescence; 100% = signal with IL-6 EC80 alone; activation (% of control), % at 5.6 µM; 190,000 tested, 0.91% active;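 active = activation above the screen-wide mean of compound activation plus 3 SD, cut at about 130% in these data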
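Material: STAT1-lacking human U3A cells, STAT3 luciferase reporter | Benchmarks: IL-6-only wells as 100% reference | Probe or stimulus: IL-6 (33 ng/mL) | Timing: Compound 1 h, then IL-6 6 h at 37 °C | Detection: Luminescence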
APP 5'UTR act: APP 5'UTR luciferase reporter activation; SH-SY5Y APP 5'UTR luciferase reporter, luminescence; zero percent = DMSO vehicle wells; activation, % at 2 µM; 190,000 tested, 1% active; AID 1276;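 active = activation above a set limit, based on mean plus 3 SD of controls, cut at about 140% in these data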
STAT1 activ conf: confirmation of STAT1 signaling activators; activation (% of control), % at 5.7 µM; shares compounds with STAT1 activator; AID 1262; 1,200 tested, 97% active; NIH 3T3 STAT1-luciferase reporter, IFN-gamma potentiation, luminescence; 100% = IFN-gamma EC80 alone, no compound;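 active = activation above a set limit carried over from the earlier primary STAT1 screen, cut at about 140% in these data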
NFkB act: counter-screen for STAT1 activators: NF-kappaB activation; AID 1306; activation (% of control), % at 5.7 µM; shares compounds with STAT1 activator; 1,200 tested, 43% active; HEK293T NF-kB luciferase reporter, TNF-alpha stimulated, luminescence; 100% = TNF-alpha with vehicle only;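 active = activation above the mean of solvent-only control wells plus 3 SD, set per campaign, cut at about 130% in these data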;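 note: TNF-alpha given at a submaximal dose yielding about 80% of full reporter signal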
STAT3 act 2: counter-screen for STAT1 activators: human STAT3 activation. shares compounds with STAT1 activator. U3A cells STAT3-luciferase reporter, IL-6, luminescence; cells lack STAT1; 100 = IL-6 alone, no compound effect. activation (% of control), % at 5.7 µM. 1,200 tested, 46% active. AID 1316;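 active = activation above the solvent-only control well mean plus 3 SD, set per plate batch, cut at about 110% in these data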;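 note: higher means more STAT3 reporter activation so hits are non-selective activators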
Each line names hits and unclear results; the compound was inactive in the other large screens (follow-up assays come after a bar, where shown). The list is not random: actives were taken first. Their share in the collection is about 5.1%.

O=C(O)c1ccc(-c2nc(-c3ccc(Cl)cc3)cs2)cc1	STAT1 activator 181, NF-kB neuron act 6.3, APP 5'UTR act 241 | STAT1 activ conf 241 | NFkB act 135 | STAT3 act 2 135
Cc1ccc(-c2noc(-c3cccs3)n2)cc1	STAT1 activator 154, NF-kB neuron act 7.9, APP 5'UTR act 135 | STAT1 activ conf 220 | NFkB act inactive | STAT3 act 2 111
N#Cc1c(NC(=O)c2ccccc2)sc2c1CCC2	STAT1 activator 169, NF-kB neuron act 3.8 | STAT1 activ conf 191 | NFkB act inactive | STAT3 act 2 inactive
O=C1CC(c2ccco2)CC(O)=C1C=Nc1cc(Cl)ccc1Cl (stereo not drawn)	none
COc1ccccc1-c1nc(-c2ccncc2)no1	STAT1 activator 159 | STAT1 activ conf 188 | NFkB act inactive | STAT3 act 2 111
CCOC(=O)C1(Cc2ccc(Cl)cc2)CCN(C(=O)c2cscn2)CC1	none
COCCN(CCOC)C(=O)c1cc2sc3ccccc3c2s1	none
Clc1ccccc1Nc1nc(-c2cccnc2)cs1	STAT1 activator 168, NF-kB neuron act 7.8, APP 5'UTR act 195 | STAT1 activ conf 226 | NFkB act 134 | STAT3 act 2 111
O=C(O)c1ccc(-c2nc(-c3ccccc3)cs2)cc1	STAT1 activator 157 | STAT1 activ conf 179 | NFkB act inactive | STAT3 act 2 129
O=C(Nc1ccccc1)OC1CC2CC1C1CCCC21 (stereo not drawn)	STAT1 activator 162 | STAT1 activ conf 175 | NFkB act 134 | STAT3 act 2 111
O=c1cc(/C=C/c2ccccc2)oc2ccccc12	STAT1 activator 156, NF-kB neuron act 4.6 | STAT1 activ conf 192 | NFkB act 136 | STAT3 act 2 124
CC(C)(C)c1ccc(OCCn2ccccc2=O)cc1	STAT1 activator 177, NF-kB neuron act 5.5 | STAT1 activ conf 197 | NFkB act inactive | STAT3 act 2 117
COc1ccc(/C=N/OCC(=O)Nn2c(C)nc3ccccc3c2=O)cc1	none
CCOc1ccc(NC(=O)c2csc3c2CCCC3)cc1	STAT1 activator 171, NF-kB neuron act 3.9 | STAT1 activ conf 198 | NFkB act 139 | STAT3 act 2 inactive
Cc1ccc(NC(=S)c2nc3ccccc3[nH]2)c(C)c1	STAT1 activator 169 | STAT1 activ conf 191 | NFkB act inactive | STAT3 act 2 113
O=C(Nc1ccc(NC(=O)C23CC4CC(CC(C4)C2)C3)cn1)c1ccco1	STAT1 activator 185 | STAT1 activ conf 222 | NFkB act 142 | STAT3 act 2 123
Cc1c(-c2nc(N)nc(Nc3ccc(F)cc3)n2)oc2ccccc12	STAT1 activator 156, NF-kB neuron act 3.3, APP 5'UTR act 152 | STAT1 activ conf 183 | NFkB act 142 | STAT3 act 2 inactive
O=C(O)c1ccccc1C(=O)Nc1ccc(-c2csc(-c3ccccc3)n2)cc1	STAT1 activator 157 | STAT1 activ conf 141 | NFkB act inactive | STAT3 act 2 inactive
Oc1ccc(Nc2nc(-c3ccc(O)cc3)cs2)cc1	none
O=C(CN1CCN(c2ccccc2O)CC1)NC(=O)NCc1ccco1	none
Clc1ccc(-c2cc(CSc3cccc(Cl)c3)on2)cc1	none (no result: APP 5'UTR act)
Cn1c(O)c(C=Nc2ccc(Br)cc2)sc1=O	STAT1 activator 160, APP 5'UTR act 165 | STAT1 activ conf 189 | NFkB act 136 | STAT3 act 2 inactive
COc1ccc(/C=N/Nc2ncc(Br)cn2)c(OC)c1	STAT1 activator 165, NF-kB neuron act 3.7 | STAT1 activ conf 204 | NFkB act 134 | STAT3 act 2 114
CCN(CC)S(=O)(=O)N1CCC(C(=O)NCc2ccco2)CC1	none
CCC(=O)NC(=S)Nc1ccc(NC(=S)NC(=O)c2ccc(C)cc2)cc1	none
Cc1ccc(C(=O)Nc2ccccc2N2CCCCC2)cc1[N+](=O)[O-]	none
COc1ccc(S(=O)(=O)Nc2cc3c(cc2C(C)=O)OCO3)cc1	none
COc1cc(NC(=O)c2ccccc2Cl)ccc1NC(=O)c1cccs1	STAT1 activator 153 | STAT1 activ conf 181 | NFkB act 134 | STAT3 act 2 inactive
COc1cccc(-c2nn[nH]n2)c1O	none
O=C(c1cccc(C(F)(F)F)c1)C1CCCN(Cc2cccn2-c2ccccn2)C1 (stereo not drawn)	none
NS(=O)(=O)c1ccc(N=NN2CCCCC2)cc1	none
Cc1cccn2c(CN3CCCC(c4ccccc4)C3)c(C(=O)N3CCOCC3)nc12 (stereo not drawn)	none
Cc1ccc(-c2csc(NC(=S)NC(=O)c3cccs3)n2)cc1	none
COc1cc2ncnc(NCc3ccc(C)cc3)c2cc1OC	none
Cn1c(SCc2ccccn2)nnc1-c1cnccn1	none
COc1cc(NC(=O)c2csc3c2CCCC3)ncn1	STAT1 activator 171, NF-kB neuron act 3.3 | STAT1 activ conf 193 | NFkB act inactive | STAT3 act 2 inactive
CC(C)(C)N1C(=O)c2ccc(C(=O)Nc3nccs3)cc2C1=O	STAT1 activator 154 | STAT1 activ conf 174 | NFkB act inactive | STAT3 act 2 117
COc1ccccc1OCC#CCNC1CCCCC1C (stereo not drawn)	none
c1cnc(N2CCN(Cc3c[nH]c4ccccc34)CC2)nc1	none
CCN1C(=S)SC(=O)C1=C1C=C(C)N(Cc2ccco2)C(C)=C1	STAT1 activator 198 | STAT1 activ conf 278 | NFkB act 151 | STAT3 act 2 127
CN(C)/C=C/C(=C\C(=O)C(F)(F)F)Nc1ccc(C(F)(F)F)cc1	none
Cn1c2c(c(=O)c3ccccc31)CCC(C)(C)O2	none
CN(Cc1ccon1)Cc1cn(Cc2ccccc2)nc1-c1ccc2c(c1)OCO2	none
N#CC1=C2SC=C(c3ccc(Br)cc3)N2CCCC1=O	STAT1 activator 157, NF-kB neuron act 6.8, APP 5'UTR act 176 | STAT1 activ conf 194 | NFkB act 147 | STAT3 act 2 inactive
CN1c2ccccc2N(C)C1(C)c1cccc2ccccc12	none
CC(=O)c1c(C)[nH]c(C(=O)Nc2cc(C)cc(C)c2)c1C	none
CC(=O)Nc1ccc(NC(=O)c2ccccc2CCc2ccccc2)cc1	none
